What was measured:
Raji [1] = assay: Inhibition of TPA-induced EBV-early antigen activation in human Raji cells at 1000 molar ratio relative to TPA; type: cell-based; set-up: scale not given: the % may be the effect or the level left; details: human gammaherpesvirus 4
UACC-257 = assay: Cytotoxicity against human UACC-257 cells after 48 hrs by SRB assay; type: functional; details: UACC-257, 48 h
How it was run: (§1)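 Tested in the NCI panel of 60 human tumour cell lines covering lung, colon, melanoma, renal, ovarian, breast and leukaemia. At least five concentrations were run in 10-fold dilutions starting from 10^-4 M. Exposure was continuous for 48 h. Growth or viability was estimated by sulforhodamine B protein staining, and GI50 values were reported.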

786-0 = assay: Cytotoxicity against human 786-0 cells after 48 hrs by SRB assay; type: functional; details: 786-0, 48 h
TK-10 = assay: Cytotoxicity against human TK-10 cells after 48 hrs by SRB assay; type: functional; details: TK-10, 48 h; how it was run: as §1
HL-60 = assay: Cytotoxicity against human HL-60 cells after 48 hrs by SRB assay; type: functional; details: HL-60, 48 h
SF-268 = assay: Cytotoxicity against human SF-268 cells after 48 hrs by SRB assay; type: functional; details: SF-268, 48 h
SK-MEL-5 = assay: Cytotoxicity against human SK-MEL-5 cells after 48 hrs by SRB assay; type: functional; details: SK-MEL-5, 48 h
BT-549 = assay: Cytotoxicity against human BT-549 cells after 48 hrs by SRB assay; type: functional; details: BT-549, 48 h
[2] = Cytotoxicity against human SK MEL28 cells after 48 hrs by SRB assay; type: functional; details: SK-MEL-28, 48 h
SNB-19 = assay: Cytotoxicity against human SNB-19 cells after 48 hrs by SRB assay; type: functional; details: SNB-19, 48 h
MCF7 = assay: Cytotoxicity against human MCF7 cells after 48 hrs by SRB assay; type: functional; details: MCF7, 48 h
[3] = Cytotoxicity against human Raji cells assessed as cell viability at 100 molar ratio; type: cell-based; details: read-out: Activity
How it was run: (§2)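 Raji cells were treated with 32 pmol TPA to induce EBV early antigen activation. The test agent was added at 10, 100, 500 or 1000 mol ratio relative to TPA, and Raji cell viability was measured alongside EA activation.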

[4] = Cytotoxicity against human Raji cells assessed as cell viability at 500 molar ratio; type: cell-based; details: read-out: Activity; how it was run: as §2
MDA-MB-435 = assay: Cytotoxicity against human MDA-MB-435 cells after 48 hrs by SRB assay; type: functional; details: MDA-MB-435, 48 h
OVCAR-8 = assay: Cytotoxicity against human OVCAR8 cells after 48 hrs by SRB assay; type: functional; details: OVCAR-8, 48 h
RXF 393 = assay: Cytotoxicity against human […] cells after 48 hrs by SRB assay; type: functional; details: RXF 393, 48 h
OVCAR-3 = assay: Cytotoxicity against human OVCAR-3 cells after 48 hrs by SRB assay; type: functional; details: OVCAR-3, 48 h
[5] = Inhibition of TPA-induced EBV-early antigen activation in human Raji cells relative to TPA; type: cell-based, human gammaherpesvirus 4
NCI/ADR-RES = assay: Cytotoxicity against human NCI/ADR-RES cells after 48 hrs by SRB assay; type: functional
HCT-15 = assay: Cytotoxicity against human HCT-15 cells after 48 hrs by SRB assay; type: functional; details: HCT-15, 48 h
T47D = assay: Cytotoxicity against human T47D cells after 48 hrs by SRB assay; type: functional; how it was run: as §1
HT-29 = assay: Cytotoxicity against human HT-29 cells after 48 hrs by SRB assay; type: functional; details: HT-29, 48 h
Raji [6] = assay: Inhibition of TPA-induced EBV-early antigen activation in human Raji cells at 100 molar ratio relative to TPA; type: cell-based; set-up: scale not given: the % may be the effect or the level left; details: human gammaherpesvirus 4
CAKI-1 = assay: Cytotoxicity against human Caki-1 cells after 48 hrs by SRB assay; type: functional; details: CAKI-1, 48 h
[7] = Cytotoxicity against human Raji cells assessed as cell viability at 10 molar ratio; type: cell-based; details: read-out: Activity; how it was run: as §2
UACC-62 = assay: Cytotoxicity against human UACC-62 cells after 48 hrs by SRB assay; type: functional; details: UACC-62, 48 h; how it was run: as §1
NCI-H460 = assay: Cytotoxicity against human NCI-H460 cells after 48 hrs by SRB assay; type: functional; details: NCI-H460, 48 h
IGROV-1 = assay: Cytotoxicity against human IGROV1 cells after 48 hrs by SRB assay; type: functional; details: IGROV-1, 48 h
U-251 = assay: Cytotoxicity against human U251 cells after 48 hrs by SRB assay; type: functional; details: U-251, 48 h; how it was run: as §1
UO-31 = assay: Cytotoxicity against human UO-31 cells after 48 hrs by SRB assay; type: functional; details: UO-31, 48 h; how it was run: as §1
HCC 2998 = assay: Cytotoxicity against human HCC2998 cells after 48 hrs by SRB assay; type: functional; details: HCC 2998, 48 h
A549 = assay: Cytotoxicity against human A549 cells after 48 hrs by SRB assay; type: functional; details: A549, 48 h
HOP-62 = assay: Cytotoxicity against human HOP-62 cells after 48 hrs by SRB assay; type: functional; details: HOP-62, 48 h
MOLT-4 = assay: Cytotoxicity against human MOLT-4 cells after 48 hrs by SRB assay; type: functional; details: MOLT-4, 48 h
NCI-H226 = assay: Cytotoxicity against human NCI-H226 cells after 48 hrs by SRB assay; type: functional; details: NCI-H226, 48 h
LOX IMVI = assay: Cytotoxicity against human LOX IMVI cells after 48 hrs by SRB assay; type: functional
EKVX = assay: Cytotoxicity against human EKVX cells after 48 hrs by SRB assay; type: functional
MDA-MB-231 = assay: Cytotoxicity against human MDA-MB-231 cells after 48 hrs by SRB assay; type: functional; details: MDA-MB-231, 48 h
NCI-H23 = assay: Cytotoxicity against human NCI-H23 cells after 48 hrs by SRB assay; type: functional; details: NCI-H23, 48 h
[8] = Cytotoxicity against human Hs 578T cells after 48 hrs by SRB assay; type: functional
COLO 205 = assay: Cytotoxicity against human COLO205 cells after 48 hrs by SRB assay; type: functional; details: COLO 205, 48 h
NCI-H322M = assay: Cytotoxicity against human NCI-H322M cells after 48 hrs by SRB assay; type: functional
SW-620 = assay: Cytotoxicity against human SW620 cells after 48 hrs by SRB assay; type: functional; details: SW-620, 48 h
NCI-H522 = assay: Cytotoxicity against human NCI-H522 cells after 48 hrs by SRB assay; type: functional; details: NCI-H522, 48 h
KM12 = assay: Cytotoxicity against human KM12 cells after 48 hrs by SRB assay; type: functional; details: KM12, 48 h
SK-MEL-2 = assay: Cytotoxicity against human SK-MEL-2 cells after 48 hrs by SRB assay; type: functional; details: SK-MEL-2, 48 h
OVCAR-5 = assay: Cytotoxicity against human OVCAR5 cells after 48 hrs by SRB assay; type: functional; details: OVCAR-5, 48 h
Raji [9] = assay: Inhibition of TPA-induced EBV-early antigen activation in human Raji cells at 500 molar ratio relative to TPA; type: cell-based; set-up: scale not given: the % may be the effect or the level left; details: human gammaherpesvirus 4
Malme-3M = assay: Cytotoxicity against human MALME-3M cells after 48 hrs by SRB assay; type: functional
CCRF-CEM = assay: Cytotoxicity against human CCRF-CEM cells after 48 hrs by SRB assay; type: functional
[10] = Cytotoxicity against human HCT 116 cells after 48 hrs by SRB assay; type: functional; details: HCT-116, 48 h
[11] = Cytotoxicity against human Raji cells assessed as cell viability at 1000 molar ratio; type: cell-based; details: read-out: Activity; how it was run: as §2
Raji [12] = assay: Inhibition of TPA-induced EBV-early antigen activation in human Raji cells at 10 molar ratio relative to TPA; type: cell-based; set-up: scale not given: the % may be the effect or the level left; details: human gammaherpesvirus 4
SN12C = assay: Cytotoxicity against human SN12C cells after 48 hrs by SRB assay; type: functional
K562 = assay: Cytotoxicity against human K-562 cells after 48 hrs by SRB assay; type: functional; details: K562, 48 h
ACHN = assay: Cytotoxicity against human ACHN cells after 48 hrs by SRB assay; type: functional
PC-3 = assay: Cytotoxicity against human PC-3 cells after 48 hrs by SRB assay; type: functional; details: PC-3, 48 h

**Q.** Which Activity (Raji [1]) does the source give for `COC(=O)[C@H]1O[C@@H](O[C@H]2CC[C@]3(C)[C@H]4CC=C5[C@@H]6CC(C)(C)CC[C@]6(C(=O)O)CC[C@@]5(C)[C@]4(C)CC[C@H]3C2(C)C)[C@H](O)[C@@H](O[C@@H]2O[C@H](CO)[C@H](O)[C@H](O)[C@H]2O)[C@@H]1O` here?
**A.** 10%

**Q.** What about the GI50 (UACC-257) of the same compound?
**A.** 6.89 µM

**Q.** And the GI50 (786-0)?
**A.** 6.36 µM

**Q.** And the GI50 (TK-10)?
**A.** 7.22 µM

**Q.** And the GI50 (HL-60)?
**A.** 6.92 µM

**Q.** What about the GI50 (SF-268) of the same compound?
**A.** 7.56 µM

**Q.** And the GI50 (SK-MEL-5)?
**A.** 6.14 µM

**Q.** And the GI50 (BT-549)?
**A.** 6.93 µM

**Q.** What about the GI50 [2] of the same compound?
**A.** 10.2 µM

**Q.** And the GI50 (SNB-19)?
**A.** 6.82 µM

**Q.** And the GI50 (MCF7)?
**A.** 9.93 µM

**Q.** And the viability at 100 molar ratio [3]?
**A.** > 80%

**Q.** What about the viability at 500 molar ratio [4] of the same compound?
**A.** > 80%

**Q.** And the GI50 (MDA-MB-435)?
**A.** 13.3 µM

**Q.** What about the GI50 (OVCAR-8) of the same compound?
**A.** 9.96 µM

**Q.** And the GI50 (RXF 393)?
**A.** 11.3 µM

**Q.** What about the GI50 (OVCAR-3) of the same compound?
**A.** 13.9 µM

**Q.** And the IC50 [5]?
**A.** 479 molar ratio

**Q.** And the GI50 (NCI/ADR-RES)?
**A.** 7.24 µM

**Q.** What about the GI50 (HCT-15) of the same compound?
**A.** 6.57 µM

**Q.** What about the GI50 (T47D) of the same compound?
**A.** 8.16 µM

**Q.** And the GI50 (HT-29)?
**A.** 12.4 µM

**Q.** What about the Activity (Raji [6]) of the same compound?
**A.** 71.2%

**Q.** And the GI50 (CAKI-1)?
**A.** 12.2 µM

**Q.** And the viability at 10 molar ratio [7]?
**A.** > 80%

**Q.** What about the GI50 (UACC-62) of the same compound?
**A.** 6.23 µM

**Q.** And the GI50 (NCI-H460)?
**A.** 11.5 µM

**Q.** What about the GI50 (IGROV-1) of the same compound?
**A.** 20.1 µM

**Q.** What about the GI50 (U-251) of the same compound?
**A.** 6.08 µM

**Q.** And the GI50 (UO-31)?
**A.** 33.3 µM

**Q.** What about the GI50 (HCC 2998) of the same compound?
**A.** 7.14 µM

**Q.** What about the GI50 (A549) of the same compound?
**A.** 7.22 µM

**Q.** And the GI50 (HOP-62)?
**A.** 6.21 µM

**Q.** And the GI50 (MOLT-4)?
**A.** 2.17 µM

**Q.** What about the GI50 (NCI-H226) of the same compound?
**A.** 6.18 µM

**Q.** What about the GI50 (LOX IMVI) of the same compound?
**A.** 6.27 µM

**Q.** And the GI50 (EKVX)?
**A.** 6.59 µM

**Q.** And the GI50 (MDA-MB-231)?
**A.** 7.28 µM

**Q.** And the GI50 (NCI-H23)?
**A.** 6.46 µM

**Q.** What about the GI50 [8] of the same compound?
**A.** 8.77 µM

**Q.** What about the GI50 (COLO 205) of the same compound?
**A.** 8.64 µM

**Q.** And the GI50 (NCI-H322M)?
**A.** 7.59 µM

**Q.** What about the GI50 (SW-620) of the same compound?
**A.** 7.28 µM

**Q.** What about the GI50 (NCI-H522) of the same compound?
**A.** 10.5 µM

**Q.** What about the GI50 (KM12) of the same compound?
**A.** 8.83 µM

**Q.** And the GI50 (SK-MEL-2)?
**A.** 11.9 µM

**Q.** And the GI50 (OVCAR-5)?
**A.** 7.31 µM

**Q.** And the Activity (Raji [9])?
**A.** 47.2%

**Q.** What about the GI50 (Malme-3M) of the same compound?
**A.** 6.22 µM

**Q.** What about the GI50 (CCRF-CEM) of the same compound?
**A.** 5.79 µM

**Q.** And the GI50 [10]?
**A.** 6.39 µM

**Q.** And the viability at 1000 molar ratio [11]?
**A.** 70%

**Q.** What about the Activity (Raji [12]) of the same compound?
**A.** 100%

**Q.** What about the GI50 (SN12C) of the same compound?
**A.** 6.34 µM

**Q.** And the GI50 (K562)?
**A.** 8.17 µM

**Q.** And the GI50 (ACHN)?
**A.** 5.99 µM

**Q.** What about the GI50 (PC-3) of the same compound?
**A.** 6.43 µM

From ChEMBL document CHEMBL1158122, “Anti-inflammatory, anti-tumor-promoting, and cytotoxic activities of constituents of marigold (Calendula officinalis) flowers” (J Nat Prod, 2006)
